Test results published in PMC6796888 (ACS Omega, 2019).
Converted amounts (≈) assume the structure as drawn. Each block holds one molecule with its values, some of them ahead of it.

Columns and labels:
[1] = test system: E. coli ATCC 25922; assay: In vitro screening, % growth inhibition at 250 μg/mL; type: cell-based, Escherichia coli; conditions: for inhibition at 250 µg/mL: Escherichia coli, ATCC25922, 24 h, read-out: % inhibition at 250 μg/mL
Summary of the method: (§1)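 Test compounds dissolved in DMSO and diluted in test medium. Mid-log cultures diluted in nutrient broth to McFarland standard and treated with 250 μg/mL in 96-well plates, 37 °C, 160 rpm, 24 h. Growth read as OD at 580 nm; % inhibition calculated from absorbance against untreated growth. Run twice on different occasions.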

[2] = test system: P. auroginosa MTCC 2453; assay: as above; type: cell-based, Pseudomonas auroginosa; conditions: for % inhibition at 250 μg/mL: P. auroginosa MTCC 2453, 24 h; for inhibition at 250 µg/mL: Pseudomonas, MTCC2453, 24 h, read-out: % inhibition at 250 μg/mL
Summary of the method: as §1

[3] = test system: P. auroginosa MTCC 2453; assay: MIC by broth microdilution; type: cell-based, Pseudomonas auroginosa; conditions: Pseudomonas, MTCC2453
[4] = test system: E. faecalis MTCC 439; assay: In vitro screening, % growth inhibition at 250 μg/mL; type: cell-based, Enterococcus faecalis; conditions: for inhibition at 250 µg/mL: Enterococcus faecalis, MTCC439, 24 h, read-out: % inhibition at 250 μg/mL
Summary of the method: as §1

[5] = test system: S. pneumoniae MTCC 655; assay: as above; type: cell-based, Streptococcus pneumoniae; conditions: for inhibition at 250 µg/mL: Streptococcus pneumoniae, MTCC655, 24 h, read-out: % inhibition at 250 μg/mL
Summary of the method: as §1

[6] = test system: S. pneumoniae MTCC 655; assay: MIC by broth microdilution; type: cell-based; conditions: Streptococcus pneumoniae, MTCC655
[7] = test system: E. coli cells; assay: Confocal laser microscopy with DAPI staining; type: cell-based, Escherichia coli; conditions: MIC of 4l for 3 h
[8] = test system: S. typhimurium; assay: Synergistic assay with ciprofloxacin; type: cell-based, Salmonella typhimurium
[9] = Hemolytic assay; type: cell-based; conditions: human, human red blood cells (erythrocytes/PBS suspension)
Summary of the method: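 Human blood from a healthy donor was collected in EDTA and spun at 2000 rpm for 10 min at room temperature. Erythrocytes were PBS-washed, made into a 10% (v/v) suspension and diluted 1:10. Test compound (400–3.125 μg/mL in PBS) mixed with an equal volume of this suspension, 1 h at 37 °C, then spun.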

[10] = test system: E. faecalis MTCC 439; assay: MIC by broth microdilution; type: cell-based; conditions: Enterococcus faecalis, MTCC439
[11] = test system: S. pneumoniae MTCC 655; assay: Spot assay; type: cell-based, Streptococcus pneumoniae; conditions: 2MIC, 6 h exposure
Summary of the method: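 Mid-log S. pneumoniae MTCC 655 harvested and diluted in sterile PBS to McFarland standard. 2 mL suspension exposed to test compound at 2MIC, MIC or 0.5MIC, 37 °C, 160 rpm, 6 h. 2 μL spots put on nutrient agar, 37 °C for 24 h, growth scored +/−. Ciprofloxacin-treated positive and untreated negative controls. Triplicate, three occasions.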

[12] = test system: E. coli; assay: Time–kill curve assay; type: cell-based, Escherichia coli
Summary of the method: (§2)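 Nutrient broth inoculated with about 2 × 10^6 cells of fresh culture, two-fold diluted and exposed to test compound at MIC or 2MIC; untreated control included. Incubation at 37 °C, 160 rpm. At 0, 2, 4, 8 and 24 h, 100 μL was diluted in sterile saline, 50 μL plated on nutrient agar and colonies counted after 24 h at 37 °C. Duplicate; mean log10 CFU/mL plotted against time.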

[13] = test system: E. coli ATCC 25922; assay: MIC by broth microdilution; type: cell-based; conditions: Escherichia coli, ATCC25922
[14] = test system: E. coli; assay: Synergistic assay with ciprofloxacin; type: cell-based, Escherichia coli
[15] = test system: S. typhimurium MTCC 3224; assay: In vitro screening, % growth inhibition at 250 μg/mL; type: cell-based, Salmonella typhimurium; conditions: 24 h
Summary of the method: as §1

[16] = test system: S. pneumoniae biofilm; assay: Biofilm assessment by XTT assay; type: cell-based, Streptococcus pneumoniae
[17] = test system: E. faecalis; assay: Synergistic assay with ciprofloxacin; type: cell-based, Enterococcus faecalis
[18] = test system: E. coli biofilm; assay: Biofilm assessment by XTT assay; type: cell-based, Escherichia coli; conditions: for reduction in absorbance (biofilm, XTT): 24 h
Summary of the method: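 Biofilms grown from 100 μL standardized cell suspension in nutrient broth with 0.5% extra glucose, 37 °C, 24 h, static. […] Washed again, XTT salt added for 90 min at 37 °C in the dark, A490 read. % inhibition taken from dose–response curves.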

[19] = test system: S. pneumoniae; assay: Time–kill curve assay; type: cell-based, Streptococcus pneumoniae; conditions: up to 24 h
Summary of the method: as §2

[20] = test system: S. pneumoniae; assay: Synergistic assay with ciprofloxacin; type: cell-based, Streptococcus pneumoniae
[21] = test system: E. coli ATCC 25922; assay: Disk diffusion assay; type: cell-based, Escherichia coli
[22] = test system: S. pneumoniae MTCC 655; assay: Disk diffusion assay; type: cell-based, Streptococcus pneumoniae
[23] = test system: S. pneumoniae; assay: Growth kinetic studies; type: cell-based, Streptococcus pneumoniae; conditions: 2MIC and MIC
[24] = test system: S. typhimurium MTCC 3224; assay: MIC by broth microdilution; type: cell-based; conditions: Salmonella enterica, MTCC3224|TYPHIMURIUM
[25] = test system: E. coli biofilm; assay: Biofilm formation assessment by SEM; type: cell-based, Escherichia coli; conditions: 24 h
Summary of the method: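 Sterile glass pieces (10 mm2) placed in nutrient broth with 0.5% extra glucose and inoculated with fresh E. coli primary culture. […] Glass washed with PBS and fixed overnight in 2.5% glutaraldehyde/2% paraformaldehyde in 0.1 M phosphate buffer pH 7.4. Washed, dried, imaged by SEM; untreated control included.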

[26] = test system: P. aeruginosa; assay: Synergistic assay with ciprofloxacin; type: cell-based
[27] = test system: E. coli; assay: Growth kinetic studies; type: cell-based, Escherichia coli; conditions: 2MIC and MIC
[28] = S. typhimurium, 4l combined with CIP
[29] = E. faecalis, 4l combined with CIP
[30] = S. pneumoniae, 4l combined with CIP
[31] = P. aeruginosa, 4l combined with CIP

MIC [3]: 250 µg/mL (≈ 558 µM)
Structure (SMILES): CNC1=C([N+](=O)[O-])C2(C(=O)Nc3ccc(Br)cc32)C2=C(CC(C)(C)CC2=O)O1 (centres unmarked) [Compound 4c]
inhibition at 250 µg/mL [1]: 40.7%
% inhibition at 250 μg/mL [2]: complete growth inhibition
inhibition at 250 µg/mL [2]: 100%
inhibition at 250 µg/mL [4]: 38.1%
inhibition at 250 µg/mL [5]: 21.5%

Structure (SMILES): CNC1=C([N+](=O)[O-])C2(C(=O)Nc3ccc(Cl)cc32)C2=C(CC(C)(C)CC2=O)O1 (centres unmarked) [Compound 4b]
inhibition at 250 µg/mL [1]: 43.2%
inhibition at 250 µg/mL [2]: 18%
inhibition at 250 µg/mL [4]: 31.9%
inhibition at 250 µg/mL [5]: 21.3%

MIC [6]: 125 µg/mL (≈ 310 µM)
MIC in combination [8, 28]: 3.90 µg/mL
MIC ([8]; Salmonella enterica, TYPHIMURIUM, read-out: MIC alone): 250 µg/mL
MIC [10]: 250 µg/mL (≈ 620 µM)
MIC [13]: 125 µg/mL (≈ 310 µM)
MIC in combination ([14]; E. coli, 4l combined with CIP): 3.90 µg/mL
MIC ([14]; Escherichia coli, read-out: MIC alone): 125 µg/mL
MIC in combination [17, 29]: 3.90 µg/mL
MIC ([17]; Enterococcus faecalis, read-out: MIC alone): 250 µg/mL
MIC in combination [20, 30]: 3.90 µg/mL
MIC ([20]; Streptococcus pneumoniae, read-out: MIC alone): 125 µg/mL
MIC [3]: 125 µg/mL (≈ 310 µM)
MIC [24]: 250 µg/mL (≈ 620 µM)
MIC in combination [26, 31]: 15.63 µg/mL
MIC ([26]; Pseudomonas aeruginosa, read-out: MIC alone): 250 µg/mL
Structure (SMILES): CNC1=C([N+](=O)[O-])C2(C(=O)Nc3ccccc32)C2=C(O1)C(=O)c1ccccc1C2=O (centres unmarked) [Compound 4l]
effect on E. coli cells under confocal microscopy (DAPI) [7]: reduction in the number of living cells
FICI [8, 28]: 1.01
mode of interaction [8, 28]: indifferent (An FIC index result of >0.5 but <4 was considered indifferent)
hemolysis at 1 h, 100 μg/mL [9]: 13%
hemolysis at 1 h, 200 μg/mL [9]: 20%
hemolysis at 1 h, 400 μg/mL [9]: 32%
% inhibition at 250 μg/mL ([1]; E. coli ATCC 25922, 250 μg/mL, 24 h): complete inhibition
inhibition at 250 µg/mL [1]: 100%
growth in spot assay (in words) [11]: no S. pneumoniae growth
killing activity (time–kill) ([12]; 2MIC, after 24 h): complete eradication
killing activity (time–kill) ([12]; MIC, up to 24 h): significant decrease in log10 CFU/mL
FICI ([14]; E. coli, 4l combined with CIP): 0.53
% inhibition at 250 μg/mL [15]: complete inhibition
effect on biofilm formation (XTT) ([16]; even at MIC, 24 h): almost completely disrupted biofilm formation
effect on biofilm formation (XTT) ([16]; sub-MIC: MIC/2, MIC/4, MIC/8): significant reduction in biofilm formation
FICI [17, 29]: 0.27
mode of interaction [17, 29]: synergistic (Synergy and antagonism were defined by FIC indices of <0.5 and >4, respectively)
reduction in absorbance (biofilm, XTT) ([18]; 2MIC (by order)): 80%
reduction in absorbance (biofilm, XTT) ([18]; 4MIC (first of 4MIC, 2MIC, MIC by order)): 97%
reduction in absorbance (biofilm, XTT) ([18]; MIC (by order)): 77%
effect on biofilm formation (XTT) ([18]; sub-MIC: MIC/2, MIC/4, MIC/8): significant reduction in biofilm formation
killing activity (time–kill) ([19]; 2MIC): almost completely killed bacterial cells
killing activity (time–kill) ([19]; MIC): significant decrease in log10 CFU/mL
FICI [20, 30]: 0.29
mode of interaction [20, 30]: synergistic (Synergy and antagonism were defined by FIC indices of <0.5 and >4, respectively)
% inhibition at 250 μg/mL [2]: complete inhibition
inhibition at 250 µg/mL [2]: 100%
additional opaque zone of inhibition ([21]; 2MIC, MIC and 0.5MIC disks): 3 ± 1 mm
clear zone of inhibition ([21]; disk with 0.5MIC (62.5 μg/mL)): 14 mm
clear zone of inhibition ([21]; disk with 2MIC (250 μg/mL)): 18 mm
clear zone of inhibition ([21]; disk with MIC (125 μg/mL)): 17 mm
additional opaque zone of inhibition ([22]; 2MIC, MIC and 0.5MIC disks): 3 ± 1 mm
clear zone of inhibition ([22]; disk with 0.5MIC (62.5 μg/mL)): 14 mm
clear zone of inhibition ([22]; disk with 2MIC (250 μg/mL)): 17 mm
clear zone of inhibition ([22]; disk with MIC (125 μg/mL)): 15 mm
continuous lag phase (no substantial growth) [23]: 24 h
% inhibition at 250 μg/mL ([4]; E. faecalis MTCC 439, 250 μg/mL, 24 h): complete inhibition
inhibition at 250 µg/mL [4]: 100%
biofilm appearance under SEM ([25]; 2MIC): very few scattered bacterial cells
biofilm appearance under SEM ([25]; MIC): significant damage in biofilm formation
FICI [26, 31]: 1.06
mode of interaction [26, 31]: indifferent (An FIC index result of >0.5 but <4 was considered indifferent)
% inhibition at 250 μg/mL ([5]; S. pneumoniae MTCC 655, 250 μg/mL, 24 h): complete inhibition
inhibition at 250 µg/mL [5]: 100%
continuous lag phase (no substantial growth) [27]: 24 h

Structure (SMILES): CNC1=C([N+](=O)[O-])C2(C(=O)Nc3ccc([N+](=O)[O-])cc32)C2=C(CC(C)(C)CC2=O)O1 (centres unmarked) [Compound 4d]
inhibition at 250 µg/mL [1]: 36.1%
inhibition at 250 µg/mL [2]: 52.5%
inhibition at 250 µg/mL [4]: 30.4%
inhibition at 250 µg/mL [5]: 23.2%
